Experimental data taken from ChEMBL document CHEMBL1124396, “New brain perfusion imaging agents based on 99mTc-bis(aminoethanethiol) complexes: stereoisomers and biodistribution” (J Med Chem, 1989).
“And” between values parts separate entries of the source, which are not always exact repeats. Equal values may be shown once.

How the values were obtained:
[1] = tested on: Rattus norvegicus; test: Biodistribution in the heart of rat, 15 min after administration; format: ADME, organism-based; settings: in vivo, 0.25 h
How it was run: (§1)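 Male Sprague-Dawley rats (200-300 g) under ether anesthesia were given the 99mTc complex (0.5-20 μCi in 0.2 mL saline) iv via the femoral vein. Organs were taken at 2 or 15 min. Uptake is reported as % dose/organ, found by comparing tissue radioactivity with dilutions of the injected dose.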

[2] = tested on: Rattus norvegicus; test: Biodistribution in the muscle of rat, 15 min after administration; format: ADME, organism-based, Muscle tissue; settings: in vivo, 0.25 h; how it was run: as §1
[3] = tested on: Rattus norvegicus; test: Biodistribution in the liver of rat, 15 min after administration; format: ADME, organism-based; settings: in vivo, 0.25 h; how it was run: as §1
[4] = tested on: Rattus norvegicus; test: Biodistribution in the spleen of rat, 2 min after administration; format: ADME, organism-based; settings: in vivo; how it was run: as §1
[5] = tested on: Rattus norvegicus; test: Biodistribution in the thyroid of rat, 2 min after administration; format: ADME, organism-based, Thyroid gland; settings: in vivo; how it was run: as §1
[6] = tested on: Rattus norvegicus; test: Biodistribution in the blood of rat, 2 min after administration; format: ADME, organism-based; settings: in vivo; how it was run: as §1
[7] = tested on: Rattus norvegicus; test: Biodistribution in the thyroid of rat, 15 min after administration; format: ADME, organism-based, Thyroid gland; settings: in vivo, 0.25 h; how it was run: as §1
[8] = tested on: Rattus norvegicus; test: Biodistribution in the blood of rat, 15 min after administration; format: ADME, organism-based; settings: in vivo, 0.25 h; how it was run: as §1
[9] = tested on: Rattus norvegicus; test: Biodistribution in the spleen of rat, 15 min after administration; format: ADME, organism-based; settings: in vivo, 0.25 h; how it was run: as §1
[10] = tested on: Rattus norvegicus; test: Biodistribution in the muscle of rat, 2 min after administration; format: ADME, organism-based, Muscle tissue; settings: in vivo; how it was run: as §1
[11] = tested on: Rattus norvegicus; test: Biodistribution in the brain blood of rat, 2 min after administration; format: ADME, organism-based; settings: in vivo
How it was run: (§2)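 Rats (male Sprague-Dawley, 200-300 g) received the 99mTc complex iv (femoral vein, ether anesthesia; 0.5-20 μCi in 0.2 mL saline) and were sampled at 2 or 15 min. % dose/organ was converted to % dose/gram using mean organ weights (brain 1.65 g, blood 18 g). Brain:blood ratio was taken from these % dose/gram values.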

[12] = tested on: Rattus norvegicus; test: Biodistribution in the brain blood of rat, 15 min after administration; format: ADME, organism-based; settings: in vivo, 0.25 h; how it was run: as §2
[13] = tested on: Rattus norvegicus; test: Biodistribution in the lungs of rat, 2 min after administration; format: ADME, organism-based, Lung; settings: in vivo; how it was run: as §1
[14] = tested on: Rattus norvegicus; test: Biodistribution in the skin of rat, 2 min after administration; format: ADME, organism-based, Zone of skin; settings: in vivo; how it was run: as §1
[15] = tested on: Rattus norvegicus; test: Biodistribution in the stomach of rat, 15 min after administration; format: ADME, organism-based; settings: in vivo, 0.25 h; how it was run: as §1
[16] = tested on: Rattus norvegicus; test: Biodistribution in the brain of rat, 15 min after administration; format: ADME, organism-based; settings: in vivo, 0.25 h; how it was run: as §1
[17] = tested on: Rattus norvegicus; test: Biodistribution in the kidneys of rat, 15 min after administration; format: ADME, organism-based, Kidney; settings: in vivo, 0.25 h; how it was run: as §1
[18] = tested on: Rattus norvegicus; test: Biodistribution in the lungs of rat, 15 min after administration; format: ADME, organism-based, Lung; settings: in vivo, 0.25 h; how it was run: as §1
[19] = tested on: Rattus norvegicus; test: Biodistribution in the kidneys of rat, 2 min after administration; format: ADME, organism-based, Kidney; settings: in vivo; how it was run: as §1
[20] = tested on: Rattus norvegicus; test: Biodistribution in the skin of rat, 15 min after administration; format: ADME, organism-based, Zone of skin; settings: in vivo, 0.25 h; how it was run: as §1
[21] = tested on: Rattus norvegicus; test: Biodistribution in the heart of rat, 2 min after administration; format: ADME, organism-based; settings: in vivo; how it was run: as §1
[22] = tested on: Rattus norvegicus; test: Biodistribution in the stomach of rat, 2 min after administration; format: ADME, organism-based; settings: in vivo; how it was run: as §1

Q: With “(Syn-isomer) 99mTc-2,3-bis(2-thioacetamido)propanate” as the substance, how does the Biodistribution [1] read?
A: 0.43%

Q: What about the Biodistribution [2] of the same substance?
A: 18.1%

Q: What about the Biodistribution [3] of the same substance?
A: 18.6%

Q: And the Biodistribution [4]?
A: 0.7%

Q: And the Biodistribution [5]?
A: 0.22%

Q: What about the Biodistribution [6] of the same substance?
A: 5.37% and 2.46%

Q: What about the Biodistribution [7] of the same substance?
A: 0.07%

Q: What about the Biodistribution [8] of the same substance?
A: 2.04%

Q: And the Biodistribution [9]?
A: 0.79%

Q: And the Biodistribution [10]?
A: 8.43%

Q: What about the Biodistribution [11] of the same substance?
A: 5.33%

Q: What about the Biodistribution [12] of the same substance?
A: 5.82%

Q: What about the Biodistribution [13] of the same substance?
A: 9.18% and 2.77%

Q: What about the Biodistribution [14] of the same substance?
A: 9.18%

Q: What about the Biodistribution [15] of the same substance?
A: 4.51%

Q: And the Biodistribution [16]?
A: 1.08%

Q: What about the Biodistribution [17] of the same substance?
A: 2.22%

Q: And the Biodistribution [18]?
A: 3.38%

Q: And the Biodistribution [19]?
A: 7.8%

Q: What about the Biodistribution [20] of the same substance?
A: 15.7%

Q: What about the Biodistribution [21] of the same substance?
A: 2.46%

Q: What about the Biodistribution [22] of the same substance?
A: 1.85%
